Results taken from ChEMBL document CHEMBL1135463 (J Med Chem, 2002).
Converted amounts (≈) assume the structure as drawn. The source made the active and inactive calls. No cut-off for these calls is given here.

How the values were obtained:
[1] = In vitro growth inhibition of NCI-H460 (human non-small cell lung carcinoma) cell line.; assay type: functional
[2] = test system: Stenotrophomonas maltophilia; assay: The minimum inhibitory concentration (MIC) that inhibits all visible growth of the Stenotrophomonas maltophilia (bacteria) at 64 ug/mL; NI is no inhibition; assay type: functional, organism-based
How it was run: (§1)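 Broth microdilution following NCCLS reference methods (M7-A4 for aerobic bacteria, the yeast broth dilution standard for fungi). MIC is the lowest compound concentration giving optically clear wells, with no visible growth of the test organism.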

[3] = test system: Enterobacter cloacae; assay: The minimum inhibitory concentration (MIC) that inhibits all visible growth of the Enterobacter cloacae (bacteria) at 64 ug/mL; NI is no inhibition; assay type: functional, organism-based; how it was run: as §1
[4] = test system: SF-268; assay: In vitro growth inhibition of central nervous system SF-268 cell line.; assay type: functional; details: Homo sapiens
[5] = test system: DU-145; assay: In vitro growth inhibition of DU-145 (human prostate carcinoma) cell line.; assay type: functional
[6] = test system: Micrococcus luteus; assay: the minimum inhibitory concentration (MIC) that inhibits all visible growth of the Micrococcus luteus (bacteria) at 64 ug/mL; NI is no inhibition; assay type: functional, organism-based; how it was run: as §1
[7] = test system: Escherichia coli; assay: The minimum inhibitory concentration (MIC) that inhibits all visible growth of the Escherichia coli (bacteria) at 64 ug/mL; NI is no inhibition; assay type: functional, organism-based; how it was run: as §1
[8] = test system: Cryptococcus neoformans; assay: Minimum inhibitory concentration (MIC) that inhibits all visible growth of the Cryptococcus neoformans (fungus); assay type: functional; how it was run: as §1
[9] = test system: Streptococcus pneumoniae; assay: The minimum inhibitory concentration (MIC) that inhibits all visible growth of the Streptococcus pneumoniae (bacteria); MIC may range from (32 - 64); assay type: functional; how it was run: as §1
[10] = test system: Neisseria gonorrhoeae; assay: The minimum inhibitory concentration (MIC) that inhibits all visible growth of the Neisseria gonorrhoeae (bacteria); value may range from (16 -32); assay type: functional; how it was run: as §1
[11] = test system: Enterococcus faecalis; assay: The minimum inhibitory concentration (MIC) that inhibits all visible growth of the Enterococcus faecalis (bacteria) at 64 ug/mL; NI is no inhibition; assay type: functional, organism-based; how it was run: as §1
[12] = test system: KM-20L2; assay: In vitro growth inhibition of KM20L2 cell line.; assay type: functional; details: Homo sapiens
[13] = test system: Staphylococcus aureus; assay: The minimum inhibitory concentration (MIC) that inhibits all visible growth of the Staphylococcus aureus (bacteria) at 64 ug/mL; NI is no inhibition; assay type: functional, organism-based; how it was run: as §1
[14] = test system: BXPC-3; assay: In vitro growth inhibition of BXPC-3 (human pancreatic adenocarcinoma) cell line.; assay type: functional
[15] = test system: Candida albicans; assay: The minimum inhibitory concentration (MIC) that inhibits all visible growth of the Candida albicans (fungus) at 64 ug/mL; NI is no inhibition; assay type: functional, organism-based; how it was run: as §1
[16] = test system: P388; assay: In vitro inhibition of P388 (murine leukemia) cell proliferation.; assay type: functional; details: Mus musculus, read-out: ED50 (the source's name)
[17] = test system: MCF7; assay: Cell growth inhibition of breast MCF-7 cells, expressed as 50% reduction in the net protein increase; assay type: functional; details: Homo sapiens
[18] = test system: Enterococcus faecalis; assay: the minimum inhibitory concentration (MIC) that inhibits all visible growth of the Enterococcus faecalis (bacteria) at 64 ug/mL; NI is no inhibition; assay type: functional, organism-based; how it was run: as §1
[19] = test system: DU-145; assay: Cell growth inhibition of prostate DU-145 cells, expressed as 50% reduction in the net protein increase; assay type: functional; details: Homo sapiens
How it was run: (§2)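 Human tumour lines kept in 5% FBS/RPMI-1640, plated and incubated 24 h before compound dilutions were added. Exposure 48 h, then TCA fixation, washing and sulforhodamine B staining, with optical density read on a plate reader. GI50 is the concentration giving a 50% reduction in net protein increase, calculated from the OD data.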

[20] = test system: Neisseria gonorrhoeae; assay: The minimum inhibitory concentration (MIC) that inhibits all visible growth of the Neisseria gonorrhoeae (bacteria); assay type: functional; how it was run: as §1
[21] = target: T1, Tubulin (Bos taurus) (UniProt Q6B856+Q862L2+Q862F3); assay: Inhibition of radiolabeled [3H]colchicine binding to tubulin at a concentration of 5 uM of the compound; assay type: protein assay
How it was run: (§3)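 [3H]colchicine 5.0 µM incubated with tubulin 1.0 µM plus inhibitor at the stated level, 10 min at 37 °C, then colchicine binding measured. Reported as percent inhibition.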

[22] = target: T1, Tubulin (Bos taurus); assay: Inhibition of radiolabeled [3H]colchicine binding to tubulin at a concentration of 2 uM of the compound; assay type: protein assay; how it was run: as §3
[23] = test system: BXPC-3; assay: Cell growth inhibition against pancreatic BXPC-3 cells, 50% reduction in the net protein increase; assay type: functional; details: Homo sapiens; how it was run: as §2
[24] = test system: Streptococcus pneumoniae; assay: The minimum inhibitory concentration (MIC) that inhibits all visible growth of the Streptococcus pneumoniae (bacteria) at 64 ug/mL; NI is no inhibition; assay type: functional, organism-based; how it was run: as §1
[25] = test system: P388; assay: Evaluated for cell growth inhibition of the mouse leukemia P388 cells in 10% horse serum/Fisher media; assay type: functional; details: read-out: ED50 (the source's name)
How it was run: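 Murine P388 leukaemia cells grown in 10% horse serum/Fisher medium, incubated 24 h, then compound dilutions added. After 48 h, cells counted on a Coulter Z1 particle counter and the ED50 for growth inhibition calculated.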

[26] = test system: NCI-H460; assay: Cell growth inhibition of lung-NSC NCI-H460 cells, expressed as 50% reduction in the net protein increase; assay type: functional; details: Homo sapiens; how it was run: as §2
[27] = test system: SF-268; assay: Cell growth inhibition of central nervous system (CNS) SF-268 cells, expressed as 50% reduction in the net protein increase; assay type: functional; details: Homo sapiens; how it was run: as §2
[28] = test system: Cryptococcus neoformans; assay: Minimum inhibitory concentration (MIC) that inhibits all visible growth of the Cryptococcus neoformans (fungus) at 64 ug/mL; NI is no inhibition; assay type: functional, organism-based; how it was run: as §1
[29] = test system: KM-20L2; assay: Cell growth inhibition of colon KM20L2 cells, expressed as 50% reduction in the net protein increase; assay type: functional; details: Homo sapiens; how it was run: as §2
[30] = target: Tubulin (Bos taurus, UniProt Q6B856+Q862L2+Q862F3); assay: Inhibition of tubulin polymerization reported as IC50; assay type: functional
[31] = test system: Streptococcus pneumoniae; assay: The minimum inhibitory concentration (MIC) that inhibits all visible growth of the Streptococcus pneumoniae (bacteria); assay type: functional; how it was run: as §1

SMILES	GI50 [5] [µg/mL]	GI50 [14] [µg/mL]	EC50 [16] [µg/mL]	GI50 [17] [µg/mL]	MIC [20] [µg/mL]	GI50 [1] [µg/mL]	GI50 [4] [µg/mL]	GI50 [12] [µg/mL]	other results
COc1ccc(/C=C/c2cc(OC)cc(OC)c2)cc1 [TRISMETHOXYRESVERATROL]	1.5 (≈ 5.55 µM)	0.35 (≈ 1.29 µM)	2.77 (≈ 10.2 µM)	–	–	0.62 (≈ 2.29 µM)	0.56 (≈ 2.07 µM)	–	–
O=C(c1ccc(O)cc1)c1cc(O)cc(O)c1	15 (≈ 65.2 µM)	20.5 (≈ 89 µM)	> 100	30.6 (≈ 133 µM)	–	25 (≈ 109 µM)	22.3 (≈ 96.9 µM)	24.5 (≈ 106 µM)	MIC [31]: 64 µg/mL (≈ 278 µM)
COc1cc(OC)cc(C(O)c2ccc(O)cc2)c1 (stereo not given)	5.8 (≈ 22.3 µM)	1.3 (≈ 4.99 µM)	> 10	2 (≈ 7.68 µM)	4 (≈ 15.4 µM)	2.3 (≈ 8.84 µM)	0.65 (≈ 2.5 µM)	5.3 (≈ 20.4 µM)	MIC [2]: inactive; MIC [3]: inactive; MIC [6]: inactive; MIC [7]: inactive; MIC [31]: 16 µg/mL (≈ 61.5 µM); MIC [11]: inactive; MIC [13]: inactive; MIC [28]: inactive; MIC [15]: inactive; MIC [18]: inactive
COc1cc(/C=C\c2ccc(OP(=O)(OCc3ccccc3)OCc3ccccc3)cc2)cc(OC)c1	35.6 (≈ 68.9 µM)	5.4 (≈ 10.5 µM)	4.45 (≈ 8.62 µM)	9 (≈ 17.4 µM)	–	10.7 (≈ 20.7 µM)	38.5 (≈ 74.5 µM)	24.7 (≈ 47.8 µM)	–
COc1ccc(/C=C\c2cc(OC)c(OC)c(OC)c2)cc1O [COMBRETASTATIN A4]	–	–	–	–	–	–	–	–	GI50 [19]: 0.0008 µg/mL (≈ 0.00253 µM); GI50 [23]: 0.39 µg/mL (≈ 1.23 µM); EC50 [25]: 0.0003 µg/mL (≈ 0.000948 µM); GI50 [26]: 0.0006 µg/mL (≈ 0.0019 µM); GI50 [27]: > 0.01 µg/mL; GI50 [29]: 0.34 µg/mL (≈ 1.07 µM)
COc1ccc(/C=C\c2cc(O)cc(OC)c2)cc1	–	–	3.82 (≈ 14.9 µM)	–	–	0.72 (≈ 2.81 µM)	–	–	–
COc1ccc(/C=C\c2cc(O)cc(O)c2)cc1	10.6 (≈ 43.8 µM)	14.1 (≈ 58.2 µM)	2.75 (≈ 11.4 µM)	12.7 (≈ 52.4 µM)	16 (≈ 66 µM)	6.4 (≈ 26.4 µM)	15.6 (≈ 64.4 µM)	17.7 (≈ 73.1 µM)	–

Second part, led by results:

GI50 [5] [µg/mL]	GI50 [14] [µg/mL]	EC50 [16] [µg/mL]	GI50 [17] [µg/mL]	MIC [20] [µg/mL]	SMILES	GI50 [1] [µg/mL]	GI50 [4] [µg/mL]	GI50 [12] [µg/mL]	other results
12.6 (≈ 48.8 µM)	15 (≈ 58.1 µM)	13.4 (≈ 51.9 µM)	14.2 (≈ 55 µM)	–	COc1ccc(C(=O)c2cc(O)cc(OC)c2)cc1	10.3 (≈ 39.9 µM)	13.9 (≈ 53.8 µM)	16.2 (≈ 62.7 µM)	MIC [2]: inactive; MIC [3]: inactive; MIC [6]: inactive; MIC [7]: inactive; MIC [8]: 64 µg/mL (≈ 248 µM); MIC [9]: 64 µg/mL (≈ 248 µM); MIC [10]: 32 µg/mL (≈ 124 µM); MIC [11]: inactive; MIC [13]: inactive; MIC [15]: inactive; MIC [18]: inactive
23.2 (≈ 84.6 µM)	16.1 (≈ 58.7 µM)	20.2 (≈ 73.6 µM)	–	–	COc1ccc(C(O)c2cc(OC)cc(OC)c2)cc1 (stereo not given)	21.7 (≈ 79.1 µM)	23.3 (≈ 84.9 µM)	21 (≈ 76.6 µM)	–
–	–	–	–	32 (≈ 118 µM)	COc1ccc(C(=O)c2cc(OC)cc(OC)c2)cc1	–	–	–	GI50 [19]: 1.2 µg/mL (≈ 4.41 µM); inhibition [21]: 69%; MIC [2]: inactive; MIC [3]: inactive; inhibition [22]: 47%; GI50 [23]: 0.42 µg/mL (≈ 1.54 µM); MIC [6]: inactive; MIC [7]: inactive; MIC [24]: inactive; EC50 [25]: 1.23 µg/mL (≈ 4.52 µM); MIC [11]: inactive; GI50 [26]: 0.53 µg/mL (≈ 1.95 µM); MIC [13]: inactive; GI50 [27]: 0.86 µg/mL (≈ 3.16 µM); MIC [28]: inactive; MIC [15]: inactive; MIC [18]: inactive; GI50 [29]: 0.42 µg/mL (≈ 1.54 µM); IC50 [30]: 2600 nM
–	–	4.49 (≈ 19.7 µM)	–	16 (≈ 70.1 µM)	Oc1ccc(/C=C/c2cc(O)cc(O)c2)cc1 [RESVERATROL]	–	–	–	–
